Source: ChEMBL document CHEMBL5724801, “EUbOPEN Chemogenomics Library - Multiplex” (2024)
Values joined by “and” are separate entries in the source; they are usually repeats but may differ in a detail not shown here. Identical values can stand only once.

What was measured:
Fibroblast = experiment: Multiplex assay against human fibroblast; type: toxicity, cell-based
How it was run: (§1)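 Values for tubulin, mitochondrial-mass and membrane-permeability phenotypes are per cents of cells with healthy nuclei. These cells were identified by CellPathfinder machine-learning gating of live cells that had been stained at seeding with Hoechst33342, BioTracker Green Microtubule Cytoskeleton Dye, MitoTracker Red and Annexin V Alexa Fluor 680 and imaged on a CQ1 microscope at 37°C and 5% CO2 after compound addition. The gating first set Hoechst high-intensity objects apart from normal cells, then split normal cells into healthy, pyknosed or fragmented nuclei, and pyknosed cells into mitotic or apoptotic.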

U2OS = experiment: Multiplex assay against U2OS; type: toxicity, cell-based; conditions: human; how it was run: as §1
[1] = 24 h, 1 µM, compound concentration 1 uM
[2] = 24 h, 10 µM, compound concentration 10 uM
[3] = 48 h, 1 µM, compound concentration 1 uM
[4] = 48 h, 10 µM, compound concentration 10 uM
[5] = 12 h, 1 µM, compound concentration 1 uM
[6] = 12 h, 10 µM, compound concentration 10 uM

Q: `CCCCCC(O)/C=C/[C@H]1C(=O)CC(O)C1C/C=C\CCCC(=O)O` (stereo partly drawn) was tested. Which “Total Cell Count” value (Fibroblast; [1]) did it give?
A: 169 and 184

Q: And the “Population Apoptotic (%)” value (Fibroblast; [2])?
A: 61% and 33%

Q: And the “Population Fragmented Nuclei (%)” value (Fibroblast; [2])?
A: 17% and 18%

Q: What about the “Population Healthy Nuclei (%)” value (Fibroblast; [2]) of the same compound?
A: 72% and 59%

Q: What about the “Population Hoechst High Intensity Objects (%)” value (Fibroblast; [2]) of the same compound?
A: 2% and 4%

Q: What about the “Population Membrane Permeable-Phenotype (%)” value (Fibroblast; [2]) of the same compound?
A: 1% and 3%

Q: And the “Population Mitochondria Different-Phenotype (%)” value (Fibroblast; [2])?
A: 3% and 1%

Q: What about the “Population Mitotic Cells (%)” value (Fibroblast; [2]) of the same compound?
A: 38% and 66%

Q: What about the “Population Normal (%)” value (Fibroblast; [2]) of the same compound?
A: 97% and 95%

Q: And the “Population Pyknosed Nuclei (%)” value (Fibroblast; [2])?
A: 9% and 21%

Q: And the “Population Tubulin-Different-Phenotype (%)” value (Fibroblast; [2])?
A: 21% and 29%

Q: What about the “Total Cell Count” value (Fibroblast; [2]) of the same compound?
A: 138 and 101

Q: And the “Population Apoptotic (%)” value (Fibroblast; [3])?
A: 50% and 30%

Q: And the “Population Fragmented Nuclei (%)” value (Fibroblast; [3])?
A: 27% and 47%

Q: What about the “Population Healthy Nuclei (%)” value (Fibroblast; [3]) of the same compound?
A: 66% and 46%

Q: What about the “Population Hoechst High Intensity Objects (%)” value (Fibroblast; [3]) of the same compound?
A: 3% and 2%

Q: And the “Population Membrane Permeable-Phenotype (%)” value (Fibroblast; [3])?
A: 0% and 3%

Q: What about the “Population Mitochondria Different-Phenotype (%)” value (Fibroblast; [3]) of the same compound?
A: 2% and 7%

Q: And the “Population Mitotic Cells (%)” value (Fibroblast; [3])?
A: 50% and 70%

Q: What about the “Population Normal (%)” value (Fibroblast; [3]) of the same compound?
A: 96% and 97%

Q: What about the “Population Pyknosed Nuclei (%)” value (Fibroblast; [3]) of the same compound?
A: 5%

Q: What about the “Population Tubulin-Different-Phenotype (%)” value (Fibroblast; [3]) of the same compound?
A: 19% and 42%

Q: And the “Total Cell Count” value (Fibroblast; [3])?
A: 175 and 186

Q: What about the “Population Apoptotic (%)” value (Fibroblast; [4]) of the same compound?
A: 63% and 33%

Q: And the “Population Fragmented Nuclei (%)” value (Fibroblast; [4])?
A: 17% and 30%

Q: What about the “Population Healthy Nuclei (%)” value (Fibroblast; [4]) of the same compound?
A: 74% and 61%

Q: And the “Population Hoechst High Intensity Objects (%)” value (Fibroblast; [4])?
A: 4% and 0%

Q: What about the “Population Membrane Permeable-Phenotype (%)” value (Fibroblast; [4]) of the same compound?
A: 0% and 6%

Q: And the “Population Mitochondria Different-Phenotype (%)” value (Fibroblast; [4])?
A: 0% and 3%

Q: What about the “Population Mitotic Cells (%)” value (Fibroblast; [4]) of the same compound?
A: 36% and 66%

Q: What about the “Population Normal (%)” value (Fibroblast; [4]) of the same compound?
A: 95% and 99%

Q: And the “Population Pyknosed Nuclei (%)” value (Fibroblast; [4])?
A: 8%

Q: What about the “Total Cell Count” value (Fibroblast; [4]) of the same compound?
A: 141 and 104

Q: What about the “Population Apoptotic (%)” value (U2OS; [5]) of the same compound?
A: 60% and 88%

Q: And the “Population Fragmented Nuclei (%)” value (U2OS; [5])?
A: 28% and 15%

Q: What about the “Population Healthy Nuclei (%)” value (U2OS; [5]) of the same compound?
A: 59% and 76%

Q: What about the “Population Hoechst High Intensity Objects (%)” value (U2OS; [5]) of the same compound?
A: 1% and 0%

Q: And the “Population Membrane Permeable-Phenotype (%)” value (U2OS; [5])?
A: 5% and 8%

Q: And the “Population Mitochondria Different-Phenotype (%)” value (U2OS; [5])?
A: 4% and 6%

Q: What about the “Population Normal (%)” value (U2OS; [5]) of the same compound?
A: 98% and 99%

Q: And the “Population Pyknosed Nuclei (%)” value (U2OS; [5])?
A: 12% and 8%

Q: And the “Population Tubulin-Different-Phenotype (%)” value (U2OS; [5])?
A: 4% and 8%

Q: And the “Total Cell Count” value (U2OS; [5])?
A: 203 and 113

Q: And the “Population Apoptotic (%)” value (U2OS; [6])?
A: 71% and 66%

Q: And the “Population Fragmented Nuclei (%)” value (U2OS; [6])?
A: 23% and 16%

Q: What about the “Population Healthy Nuclei (%)” value (U2OS; [6]) of the same compound?
A: 69% and 73%

Q: And the “Population Hoechst High Intensity Objects (%)” value (U2OS; [6])?
A: 2%

Q: And the “Population Membrane Permeable-Phenotype (%)” value (U2OS; [6])?
A: 8% and 10%

Q: And the “Population Mitochondria Different-Phenotype (%)” value (U2OS; [6])?
A: 3% and 2%

Q: What about the “Population Mitotic Cells (%)” value (U2OS; [6]) of the same compound?
A: 28% and 33%

Q: And the “Population Normal (%)” value (U2OS; [6])?
A: 97%

Q: What about the “Population Pyknosed Nuclei (%)” value (U2OS; [6]) of the same compound?
A: 7% and 9%

Q: And the “Population Tubulin-Different-Phenotype (%)” value (U2OS; [6])?
A: 5% and 4%

Q: And the “Total Cell Count” value (U2OS; [6])?
A: 190 and 94

Q: And the “Population Apoptotic (%)” value (U2OS; [1])?
A: 86% and 90%

Q: What about the “Population Fragmented Nuclei (%)” value (U2OS; [1]) of the same compound?
A: 27% and 16%

Q: And the “Population Healthy Nuclei (%)” value (U2OS; [1])?
A: 63% and 74%

Q: What about the “Population Hoechst High Intensity Objects (%)” value (U2OS; [1]) of the same compound?
A: 2% and 0%

Q: What about the “Population Membrane Permeable-Phenotype (%)” value (U2OS; [1]) of the same compound?
A: 3% and 5%

Q: And the “Population Mitochondria Different-Phenotype (%)” value (U2OS; [1])?
A: 0% and 7%

Q: And the “Population Mitotic Cells (%)” value (U2OS; [1])?
A: 13% and 9%

Q: What about the “Population Normal (%)” value (U2OS; [1]) of the same compound?
A: 98% and 99%

Q: And the “Population Pyknosed Nuclei (%)” value (U2OS; [1])?
A: 8%

Q: What about the “Population Tubulin-Different-Phenotype (%)” value (U2OS; [1]) of the same compound?
A: 1% and 4%

Q: What about the “Total Cell Count” value (U2OS; [1]) of the same compound?
A: 250 and 131

Q: What about the “Population Apoptotic (%)” value (U2OS; [2]) of the same compound?
A: 100% and 90%

Q: What about the “Population Fragmented Nuclei (%)” value (U2OS; [2]) of the same compound?
A: 23% and 16%

Q: And the “Population Healthy Nuclei (%)” value (U2OS; [2])?
A: 66% and 74%

Q: What about the “Population Hoechst High Intensity Objects (%)” value (U2OS; [2]) of the same compound?
A: 1% and 2%

Q: And the “Population Membrane Permeable-Phenotype (%)” value (U2OS; [2])?
A: 6% and 5%

Q: And the “Population Mitochondria Different-Phenotype (%)” value (U2OS; [2])?
A: 4% and 1%

Q: What about the “Population Mitotic Cells (%)” value (U2OS; [2]) of the same compound?
A: 0% and 10%

Q: What about the “Population Normal (%)” value (U2OS; [2]) of the same compound?
A: 98% and 97%

Q: And the “Population Pyknosed Nuclei (%)” value (U2OS; [2])?
A: 9% and 8%

Q: And the “Population Tubulin-Different-Phenotype (%)” value (U2OS; [2])?
A: 4% and 2%

Q: What about the “Total Cell Count” value (U2OS; [2]) of the same compound?
A: 216 and 118

Q: What about the “Population Apoptotic (%)” value (U2OS; [3]) of the same compound?
A: 89% and 100%

Q: And the “Population Fragmented Nuclei (%)” value (U2OS; [3])?
A: 19% and 13%

Q: And the “Population Healthy Nuclei (%)” value (U2OS; [3])?
A: 71% and 79%

Q: What about the “Population Hoechst High Intensity Objects (%)” value (U2OS; [3]) of the same compound?
A: 2%

Q: And the “Population Membrane Permeable-Phenotype (%)” value (U2OS; [3])?
A: 4% and 5%

Q: What about the “Population Mitochondria Different-Phenotype (%)” value (U2OS; [3]) of the same compound?
A: 3% and 4%

Q: And the “Population Mitotic Cells (%)” value (U2OS; [3])?
A: 10% and 0%

Q: What about the “Population Normal (%)” value (U2OS; [3]) of the same compound?
A: 97%

Q: And the “Population Pyknosed Nuclei (%)” value (U2OS; [3])?
A: 8% and 7%

Q: And the “Population Tubulin-Different-Phenotype (%)” value (U2OS; [3])?
A: 2% and 3%

Q: What about the “Total Cell Count” value (U2OS; [3]) of the same compound?
A: 334 and 189

Q: And the “Population Apoptotic (%)” value (U2OS; [4])?
A: 89% and 100%

Q: What about the “Population Fragmented Nuclei (%)” value (U2OS; [4]) of the same compound?
A: 23% and 21%

Q: What about the “Population Healthy Nuclei (%)” value (U2OS; [4]) of the same compound?
A: 67% and 70%

Q: What about the “Population Hoechst High Intensity Objects (%)” value (U2OS; [4]) of the same compound?
A: 3% and 2%

Q: And the “Population Membrane Permeable-Phenotype (%)” value (U2OS; [4])?
A: 6% and 7%

Q: And the “Population Mitochondria Different-Phenotype (%)” value (U2OS; [4])?
A: 3%

Q: And the “Population Mitotic Cells (%)” value (U2OS; [4])?
A: 10% and 0%

Q: And the “Population Normal (%)” value (U2OS; [4])?
A: 96% and 97%

Q: And the “Population Pyknosed Nuclei (%)” value (U2OS; [4])?
A: 9% and 7%

Q: What about the “Population Tubulin-Different-Phenotype (%)” value (U2OS; [4]) of the same compound?
A: 4% and 3%

Q: What about the “Total Cell Count” value (U2OS; [4]) of the same compound?
A: 302 and 161
